Measurements from ChEMBL document CHEMBL1143382, “Discovery of chiral cyclopropyl dihydro-alkylthio-benzyl-oxopyrimidine (S-DABO) derivatives as potent HIV-1 reverse transcriptase inhibitors with high activity against clinically relevant mutants” (J Med Chem, 2009).

Tests used:
[1] = target: Human immunodeficiency virus type 1 reverse transcriptase (Human immunodeficiency virus 1) (UniProt Q72547); assay: Binding affinity to HIV1 reverse transcriptase treated for 3 mins by surface plasmon resonance
[2] = target: Human immunodeficiency virus type 1 reverse transcriptase (Human immunodeficiency virus 1) (UniProt Q72547)
[3] = test system: Human immunodeficiency virus type 1 reverse transcriptase (Human immunodeficiency virus 1), Q72547 [K103N]
[4] = test system: Human immunodeficiency virus 1; assay: Antiviral activity against HIV1 reverse transcriptase K103N mutant infected in human MT4 cells after 5 days by MTT assay; format: functional, organism-based; details: Human immunodeficiency virus 1, MT4, 120 h
Method in brief: (§1)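 MT-4 lymphoid cells infected with the HIV-1 strain carrying the indicated RT mutation in the presence of varying compound concentrations. Viable cells counted by tetrazolium (MTT) colorimetric read-out at day 5 post-infection. […] Mock-infected cells were used for cytotoxicity. Values are means of at least two experiments.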

[5] = Cytotoxicity against human MT4 cells by MTT assay; format: cell-based
[6] = test system: Human immunodeficiency virus 1; assay: Antiviral activity against HIV1 reverse transcriptase Y181C mutant infected in human MT4 cells after 5 days by MTT assay; format: functional, organism-based; details: Human immunodeficiency virus 1, MT4, 120 h; method in brief: as §1
[7] = test system: Human immunodeficiency virus 1; assay: Antiviral activity against HIV1 reverse transcriptase Y188L mutant infected in human MT4 cells after 5 days by MTT assay; format: functional, organism-based; details: Human immunodeficiency virus 1, MT4, 120 h; method in brief: as §1
[8] = test system: Human immunodeficiency virus type 1 reverse transcriptase (Human immunodeficiency virus 1), Q72547 [Y181I]
[9] = test system: Human immunodeficiency virus 1; assay: Antiviral activity against wild type HIV1 NL4-3 infected in human MT4 cells after 5 days by MTT assay; format: functional, organism-based; details: Human immunodeficiency virus 1, NL4-3, MT4, 120 h
[10] = target: T1, Human immunodeficiency virus type 1 reverse transcriptase (Human immunodeficiency virus 1, UniProt Q72547, K103N); assay: Inhibition of HIV1 recombinant reverse transcriptase K103N mutant-DNA-dNTP ternary complex expressed in Escherichia coli BL21
[11] = target: T2, Human immunodeficiency virus type 1 reverse transcriptase (Human immunodeficiency virus 1, UniProt Q72547); assay: Inhibition of wild type HIV1 reverse transcriptase-DNA-dNTP ternary complex
[12] = target: T1, Human immunodeficiency virus type 1 reverse transcriptase; assay: Inhibition of HIV1 recombinant reverse transcriptase K103N mutant-DNA binary complex expressed in Escherichia coli BL21
[13] = target: T1, Human immunodeficiency virus type 1 reverse transcriptase; assay: Inhibition of HIV1 recombinant free reverse transcriptase K103N mutant expressed in Escherichia coli BL21
[14] = target: T2, Human immunodeficiency virus type 1 reverse transcriptase; assay: Inhibition of wild type HIV1 reverse transcriptase-DNA binary complex
[15] = target: T2, Human immunodeficiency virus type 1 reverse transcriptase; assay: Inhibition of wild type HIV1 free reverse transcriptase

SMILES	Ka [1]	ID50 [2]	ID50 [3]	EC50 [4]	CC50 [5]	EC50 [6]	EC50 [7]	ID50 [8]	EC50 [9]	Ki [10]	Ki [11]	Ki [12]	Ki [13]	Ki [14]	Ki [15]
Cc1cc(C#N)cc(C)c1Oc1nc(Nc2ccc(C#N)cc2)nc(N)c1Br	0.8 ×10⁴ /M/s														
COc1ccc(C2CC2CSc2nc(C(C)c3c(F)cccc3F)c(C)c(=O)[nH]2)cc1 (racemic)		40 nM	3000 nM	520 nM	37300 nM	160 nM	45 nM	6000 nM	0.6 nM						
COc1ccc([C@@H]2C[C@H]2CSc2nc([C@@H](C)c3c(F)cccc3F)c(C)c(=O)[nH]2)cc1		300 nM	600 nM	2550 nM	47200 nM	520 nM	190 nM	6000 nM	4.9 nM						
O=C1Nc2ccc(Cl)cc2[C@@](C#CC2CC2)(C(F)(F)F)O1 [EFAVIRENZ]					> 320 nM	8 nM	3 nM								
COc1ccc([C@H]2C[C@@H]2CSc2nc([C@@H](C)c3c(F)cccc3F)c(C)c(=O)[nH]2)cc1		120 nM	830 nM	5510 nM	> 56200 nM	7240 nM	1080 nM	2300 nM	90 nM						
COc1ccc(/C=C/CSc2nc([C@@H](C)c3c(F)cccc3F)c(C)c(=O)[nH]2)cc1		600 nM	7010 nM					27800 nM							
Cc1ccnc2c1NC(=O)c1cccnc1N2C1CC1 [NEVIRAPINE]					> 7500 nM	> 7500 nM	> 7500 nM								
COc1ccc([C@H]2C[C@@H]2CSc2nc([C@H](C)c3c(F)cccc3F)c(C)c(=O)[nH]2)cc1		40 nM	400 nM	3710 nM	> 56200 nM	2700 nM	700 nM	900 nM	10 nM	300 nM	40 nM	400 nM	600 nM	30 nM	40 nM
COc1ccc([C@@H]2C[C@H]2CSc2nc([C@H](C)c3c(F)cccc3F)c(C)c(=O)[nH]2)cc1	1 ×10⁴ /M/s	20 nM	40 nM	36 nM	14600 nM	13 nM	1.5 nM	800 nM	0.07 nM	30 nM	9 nM	40 nM	65 nM	8 nM	10 nM
Cc1c([C@H](C)c2c(F)cccc2F)nc(SC/C=C/c2ccccc2)[nH]c1=O		10 nM	470 nM					2990 nM							
COc1ccc(/C=C/CSc2nc(C(C)c3c(F)cccc3F)c(C)c(=O)[nH]2)cc1 (racemic)	1 ×10⁴ /M/s														
